# Experimental data as given in ChEMBL document CHEMBL5357049, “Discovery of new dibenzodiazepine derivatives as antibacterials against intracellular bacteria” (RSC Med Chem, 2024).
# Activity calls are given as the source filed them. The rule behind the calls is not given here.
# Legend:
# [1] = tested on: Salmonella typhimurium; assay: Antibacterial activity against Salmonella typhimurium ATCC14028 infected in mouse RAW264.7 cells assessed as reduction in intracellular bacterial growth incubated for 24 hrs in presence of gentamicin by CMFDA and DAPI staining based high-content screening method; assay type: functional, organism-based, Salmonella enterica subsp. enterica serovar Typhimurium; conditions: Salmonella enterica, ATCC14028, RAW264.7, 24 h
# Method in brief: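 RAW264.7 seeded at 10^4 cells/well for 20 h, then infected at MOI 50 with RFP-expressing ATCC14028 (subcultured 2 h, OD600 0.6 ≈ 1.5×10^8 CFU/mL). After 1 h infection: 100 µg/mL gentamicin 1 h, then compound with 20 µg/mL gentamicin for 24 h. Stained with 2.5 µM CMFDA, fixed in 3.7% formaldehyde, DAPI nuclei; nuclei and intracellular bacteria counted by imaging, 10× objective.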
# [2] = Selectivity ratio of CC50 for cytotoxicity against mouse RAW264.7 cells to EC50 for antibacterial activity against Salmonella typhimurium ATCC14028 infected in mouse RAW264.7 cells; assay type: toxicity, cell-based; conditions: read-out: Ratio CC50/EC50
# [3] = Cytotoxicity against mouse RAW264.7 cells assessed as reduction in cell viability incubated for 24 hrs by MTT assay; assay type: toxicity, cell-based
# Method in brief: (§1)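 Cells seeded at 10^5 cells/mL, grown 20 h at 37°C, 5% CO2, then exposed to compound for 24 h. Medium replaced with 0.5 mg/mL MTT for 1 h, formazan dissolved in DMSO, absorbance read at 570 nm; CC50 calculated. HT-29 and HCT-116 kept in McCoy's 5A with 10% FBS, THP-1 in RPMI 1640 with 10% FBS, others in DMEM with 10% FBS.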
# [4] = tested on: Salmonella typhimurium; assay: Antibacterial activity against Salmonella typhimurium ATCC14028 infected in monocytic human THP-1 cells assessed as reduction in intracellular bacterial growth incubated for 24 hrs in presence of gentamicin by CFU assay; assay type: functional, organism-based, Salmonella enterica subsp. enterica serovar Typhimurium; conditions: Salmonella enterica, ATCC14028, THP-1, 24 h
# Method in brief: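 Undifferentiated THP-1 cells in RPMI 1640 + 10% FBS. Cells were infected 1 h with LB-grown bacteria at OD600 0.6, given 100 µg/mL gentamicin for 1 h, then compound for 24 h with 20 µg/mL gentamicin.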
# [5] = tested on: THP-1; assay: Cytotoxicity against monocytic human THP-1 cells assessed as reduction in cell viability incubated for 24 hrs in presence of gentamicin by MTT assay; assay type: functional; method in brief: as §1
# [6] = tested on: Salmonella typhimurium; assay: Antibacterial activity against Salmonella typhimurium ATCC14028 infected in human HT-29 cells assessed as reduction in intracellular bacterial growth incubated for 24 hrs in presence of gentamicin by CFU assay; assay type: functional, organism-based, Salmonella enterica subsp. enterica serovar Typhimurium; conditions: Salmonella enterica, ATCC14028, HT-29, 24 h
# Method in brief: (§2)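 Host cells: HCT-116 and HT-29 in McCoy's 5A + 10% FBS; INT-407 and J774.1 in DMEM + 10% FBS. Bacteria were LB-grown, subcultured 2 h, and set to OD600 0.6. After 1 h infection, cells got 100 µg/mL gentamicin for 1 h, then compound for 24 h with 20 µg/mL gentamicin. Lysis was 0.1% Triton X-100, then plating and overnight colony counts; EC50 calculated.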
# [7] = tested on: Salmonella typhimurium; assay: Antibacterial activity against Salmonella typhimurium CGC18 infected in mouse RAW264.7 cells assessed as reduction in intracellular bacterial growth incubated for 24 hrs in presence of gentamicin by CFU assay; conditions: Salmonella enterica, CGC18, RAW264.7, 24 h
# [8] = tested on: HT-29; assay: Cytotoxicity against human HT-29 cells assessed as reduction in cell viability incubated for 24 hrs in presence of gentamicin by MTT assay; assay type: functional; method in brief: as §1
# [9] = tested on: Salmonella typhimurium; assay: Antibacterial activity against Salmonella typhimurium ATCC14028 infected in macrophage-like human THP-1 cells assessed as reduction in intracellular bacterial growth incubated for 24 hrs in presence of gentamicin by CFU assay; assay type: functional, organism-based, Salmonella enterica subsp. enterica serovar Typhimurium; conditions: Salmonella enterica, ATCC14028, THP-1, 24 h
# Method in brief: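 THP-1 cells in RPMI 1640 + 10% FBS, differentiated with 100 ng/mL PMA for 72 h. Cells were infected 1 h with LB-grown bacteria adjusted to OD600 0.6, given 100 µg/mL gentamicin for 1 h, then compound for 24 h in 20 µg/mL gentamicin.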
# [10] = Cytotoxicity against mouse RAW264.7 cells assessed as reduction in cell viability incubated for 24 hrs by CMFDA and DAPI staining based high-content screening method; assay type: toxicity
# [11] = tested on: HCT-116; assay: Cytotoxicity against human HCT-116 cells assessed as reduction in cell viability incubated for 24 hrs in presence of gentamicin by MTT assay; assay type: functional; method in brief: as §1
# [12] = tested on: THP-1; assay: Cytotoxicity against macrophage-like human THP-1 cells assessed as reduction in cell viability incubated for 24 hrs in presence of gentamicin by MTT assay; assay type: functional
# Method in brief: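 THP-1 differentiated to macrophages with 100 ng/mL PMA for 72 h, then seeded at 10^5 cells/mL and grown 20 h. Compound added for 24 h; 0.5 mg/mL MTT for 1 h, formazan dissolved in DMSO, absorbance at 570 nm; CC50 calculated.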
# [13] = tested on: Salmonella typhimurium; assay: Antibacterial activity against Salmonella typhimurium ATCC14028 infected in mouse J774.1 cells assessed as reduction in intracellular bacterial growth incubated for 24 hrs in presence of gentamicin by CFU assay; assay type: functional, organism-based, Salmonella enterica subsp. enterica serovar Typhimurium; conditions: Salmonella enterica, ATCC14028, J774.1, 24 h; method in brief: as §2
# [14] = tested on: Listeria monocytogenes; assay: Antibacterial activity against Listeria monocytogenes infected in mouse RAW264.7 cells assessed as reduction in intracellular bacterial growth incubated for 24 hrs in presence of gentamicin by CFU assay; assay type: functional, organism-based; conditions: RAW264.7, 24 h
# Method in brief: (§3)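 Clinical isolate grown overnight (16-18 h) in BHI at 37°C with shaking, subcultured 1:100 for 2 h, pelleted, resuspended in PBS to OD600 0.6. RAW264.7 infected for 1 h, then 100 µg/mL gentamicin 1 h, then compound in medium with 20 µg/mL gentamicin for 24 h. Cells lysed in 0.1% Triton X-100, lysates serially diluted and plated, colonies counted after overnight growth; EC50 calculated.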
# [15] = tested on: RAW264.7; assay: Cytotoxicity against mouse RAW264.7 cells assessed as reduction in cell viability at 60 uM incubated for 24 hrs by MTT assay; assay type: toxicity, cell-based; conditions: raw264.7, 24 h
# [16] = tested on: Salmonella typhimurium; assay: Antibacterial activity against Salmonella typhimurium ATCC14028 infected in human Intestine 407 cells assessed as reduction in intracellular bacterial growth incubated for 24 hrs in presence of gentamicin by CFU assay; assay type: functional, organism-based, Salmonella enterica subsp. enterica serovar Typhimurium; conditions: Salmonella enterica, ATCC14028, Intestine 407, 24 h; method in brief: as §2
# [17] = tested on: J774.1; assay: Cytotoxicity against mouse J774.1 cells assessed as reduction in cell viability incubated for 24 hrs in presence of gentamicin by MTT assay; assay type: functional; method in brief: as §1
# [18] = tested on: Salmonella typhimurium; assay: Antibacterial activity against Salmonella typhimurium ATCC14028 assessed as reduction in bacterial growth upto 64 uM incubated for 24 hrs by SpectraMax microplate reader analysis; assay type: functional, organism-based; conditions: Salmonella enterica subsp. enterica serovar Typhimurium
# Method in brief: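 Overnight LB culture inoculated at 5×10^5 CFU/mL final into CAMHB or into DMEM with 10% FBS. Exposed to a range of concentrations at 37°C; growth followed by absorbance at 600 nm at set times over 24 h.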
# [19] = tested on: Salmonella typhimurium; assay: Antibacterial activity against Salmonella typhimurium ATCC14028 infected in human HCT-116 cells assessed as reduction in intracellular bacterial growth incubated for 24 hrs in presence of gentamicin by CFU assay; assay type: functional, organism-based, Salmonella enterica subsp. enterica serovar Typhimurium; conditions: Salmonella enterica, ATCC14028, HCT-116, 24 h; method in brief: as §2
# [20] = Cytotoxicity against human Intestine 407 cells assessed as reduction in cell viability incubated for 24 hrs in presence of gentamicin by MTT assay; assay type: functional; method in brief: as §1
# [21] = tested on: Salmonella typhimurium; assay: Antibacterial activity against Salmonella typhimurium ATCC14028 infected in mouse RAW264.7 cells assessed as reduction in intracellular bacterial growth incubated for 24 hrs in presence of gentamicin by CFU assay; assay type: functional, organism-based, Salmonella enterica subsp. enterica serovar Typhimurium; conditions: Salmonella enterica, ATCC14028, RAW264.7, 24 h
# Method in brief: (§4)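 RAW264.7 cells in DMEM + 10% FBS, seeded at 3×10^5 per well for 20 h. Bacteria were grown in LB for 16–18 h, subcultured 1:100 for 2 h, and brought to OD600 0.6 in PBS. After 1 h infection, cells got 100 µg/mL gentamicin for 1 h, then compound for 24 h with 20 µg/mL gentamicin.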
# [22] = target: D(2) dopamine receptor (Homo sapiens) (UniProt P14416); assay: Displacement of [3H]-labelled spiperone human recombinant D2 receptor expressed in CHO cells at 0.1 to 1 uM incubated for 2 hrs; assay type: cell-based; conditions: dose 0.1-1 µM
# Sequence of D(2) dopamine receptor (Homo sapiens) (P14416 whole entry): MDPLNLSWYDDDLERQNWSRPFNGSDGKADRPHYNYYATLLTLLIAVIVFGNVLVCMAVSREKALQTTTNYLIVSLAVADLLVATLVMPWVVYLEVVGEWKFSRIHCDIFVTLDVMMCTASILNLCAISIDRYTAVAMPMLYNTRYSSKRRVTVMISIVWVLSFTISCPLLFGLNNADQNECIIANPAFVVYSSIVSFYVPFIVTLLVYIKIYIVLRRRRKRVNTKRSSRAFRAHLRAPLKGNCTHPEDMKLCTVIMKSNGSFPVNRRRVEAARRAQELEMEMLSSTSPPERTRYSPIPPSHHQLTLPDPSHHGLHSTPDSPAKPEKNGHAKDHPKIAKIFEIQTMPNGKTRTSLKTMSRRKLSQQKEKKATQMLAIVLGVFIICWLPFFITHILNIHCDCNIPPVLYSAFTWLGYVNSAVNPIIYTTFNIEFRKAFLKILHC
# Method in brief: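 Contract radioligand binding: 20 µg human recombinant D2R from CHO cells incubated with [3H]spiperone, then compound added; pH 7.4 Tris-HCl, 2 h at 25°C.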
# [23] = tested on: Yersinia enterocolitica; assay: Antibacterial activity against Yersinia enterocolitica infected in mouse RAW264.7 cells assessed as reduction in intracellular bacterial growth incubated for 24 hrs in presence of gentamicin by CFU assay; assay type: functional, organism-based; conditions: RAW264.7, 24 h; method in brief: as §3
# [24] = tested on: Salmonella typhimurium; assay: Antibacterial activity against ACSSuT-resistant Salmonella typhimurium NL10 infected in mouse RAW264.7 cells assessed as reduction in intracellular bacterial growth incubated for 24 hrs in presence of gentamicin by CFU assay; assay type: functional, organism-based, Salmonella enterica subsp. enterica serovar Typhimurium; conditions: Salmonella enterica, NL10, RAW264.7, 24 h; method in brief: as §4
# [25] = tested on: Salmonella Typhi; assay: Antibacterial activity against Salmonella Typhi Ty2 infected in mouse RAW264.7 cells assessed as reduction in intracellular bacterial growth incubated for 24 hrs in presence of gentamicin by CFU assay; conditions: Salmonella enterica, Ty2, RAW264.7, 24 h
smiles,measurement,setting,value
Clc1ccc2c(c1)C(NCCN1CCNCC1)=Nc1cccnc1N2,EC50,[1],8.82 µM
same,selectivity ratio,[2],13.9
same,CC50 at 24 h,[3],123 µM
CN1CCN(C2=Nc3ccccc3Oc3ccc(Cl)cc32)CC1 [LOXAPINE],EC50,[1],5.77 µM
same,selectivity ratio,[2],19.1
same,CC50 at 24 h,[3],110 µM
c1ccc2c(c1)N=C(NCCCN1CCCC1)c1ccccc1N2,EC50,[4],1.02 µM
same,CC50,[5],153 µM
same,EC50,[6],5.97 µM
same,EC50,[7],1.27 µM
same,CC50,[8],> 180 µM
same,EC50,[9],0.52 µM
same,CC50 at 24 h,[10],92.5 µM
same,CC50,[11],> 180 µM
same,CC50,[12],134 µM
same,EC50,[1],0.4 µM
same,EC50,[13],0.42 µM
same,EC50,[14],0.6 µM
same,Activity,[15],Non-Toxic
same,EC50,[16],2.49 µM
same,selectivity ratio,[2],272
same,CC50 at 24 h,[3],109 µM
same,CC50,[17],86.8 µM
same,Activity,[18],inactive
same,EC50,[19],2.85 µM
same,CC50,[20],> 180 µM
same,EC50,[21],0.38 µM
same,Activity,[22],inactive
same,EC50,[23],0.93 µM
same,EC50,[24],2.28 µM
same,EC50,[25],0.55 µM
CN(C)CCNC1=Nc2ccccc2Nc2ccccc21,EC50,[1],15.2 µM
same,selectivity ratio,[2],19.7
same,CC50 at 24 h,[3],299 µM
Cc1cc2c(s1)Nc1ccccc1N=C2N1CCN(C)CC1 [OLANZAPINE],EC50,[1],5.4 µM
same,selectivity ratio,[2],36.7
same,CC50 at 24 h,[3],198 µM
Cc1cc2c(s1)Nc1ccccc1N=C2NCCN1CCNCC1,EC50,[1],4.17 µM
same,selectivity ratio,[2],24.6
same,CC50 at 24 h,[3],103 µM
Clc1ccc2c(c1)C(NCCN1CCNCC1)=Nc1ccccc1O2,EC50,[1],0.3 µM
same,selectivity ratio,[2],75
same,CC50 at 24 h,[3],22.5 µM
Clc1ccc2c(c1)C(NCCN1CCCCC1)=Nc1cccnc1N2,EC50,[1],5.67 µM
same,selectivity ratio,[2],10.9
same,CC50 at 24 h,[3],61.9 µM
CN(C)CCNC1=Nc2cccnc2Nc2ccc(Cl)cc21,EC50,[1],6.09 µM
same,selectivity ratio,[2],26.1
same,CC50 at 24 h,[3],159 µM
c1ccc2c(c1)N=C(NCCN1CCNCC1)c1ccccc1N2,EC50,[1],> 30 µM
same,CC50 at 24 h,[3],128 µM
Clc1ccc2c(c1)C(NCCCN1CCCC1)=Nc1cccnc1N2,EC50,[1],4.24 µM
same,selectivity ratio,[2],23.8
same,CC50 at 24 h,[3],101 µM
O=C(O)c1cn(C2CC2)c2cc(N3CCNCC3)c(F)cc2c1=O [CIPROFLOXACIN],EC50,[1],0.06 µM
Cc1cc2c(s1)Nc1ccccc1N=C2NCCCN1CCCC1,EC50,[1],1.14 µM
same,selectivity ratio,[2],67.3
same,CC50 at 24 h,[3],76.8 µM
Cc1cc2c(s1)Nc1ccccc1N=C2NCCN1CCCCC1,EC50,[1],2.36 µM
same,selectivity ratio,[2],16.5
same,CC50 at 24 h,[3],38.9 µM
Cc1cc2c(s1)Nc1ccccc1N=C2NCCN(C)C,EC50,[1],1.48 µM
same,selectivity ratio,[2],85.3
same,CC50 at 24 h,[3],126 µM
c1ccc2c(c1)N=C(NCCN1CCCCC1)c1ccccc1N2,EC50,[1],3.7 µM
same,selectivity ratio,[2],29.8
same,CC50 at 24 h,[3],110 µM
